Measured values reported in ChEMBL document CHEMBL4382276, “New in Vitro Assay Measuring Direct Interaction of Nonsense Suppressors with the Eukaryotic Protein Synthesis Machinery” (ACS Med Chem Lett, 2018).
Calls of active or inactive are those of the source. The calls are words filed in the database; no cut-off is given here.

Key:
Cricket paralysis virus [1] = test: Inhibition of read through activity at cricket paralysis virus-internal ribosome entry site premature termination codon UGA assessed as decrease in octapeptide formation from FKVRQ-tRNAGln at 600 uM measured after 20 mins in presence of Typ-tRNA, Leu-tRNA and [35S]-Met-tRNA by co-sedimentation assay
[2] = Inhibition of read through activity at cricket paralysis virus-internal ribosome entry site codon UGG assessed as decrease in octapeptide formation from FKVRQ-tRNAGln at 600 uM measured after 20 mins in presence of Typ-tRNA, Leu-tRNA and [35S]-Met-tRNA by co-sedimentation assay
[3] = Induction of read through activity at cricket paralysis virus-internal ribosome entry site codon UGA assessed as increase in octapeptide formation from FKVRQ-tRNAGln at 30 to 600 uM measured after 20 mins in presence of Typ-tRNA, Leu-tRNA and [35S]-Met-tRNA by co-sedimentation assay
[4] = Induction of read through activity at cricket paralysis virus-internal ribosome entry site premature termination codon UGA assessed as increase in octapeptide formation from FKVRQ-tRNAGln measured after 20 mins in presence of Typ-tRNA, Leu-tRNA and [35S]-Met-tRNA by co-sedimentation assay
[5] = at cricket paralysis virus-internal ribosome entry site codon UGG assessed as from FKVRQ-tRNAGln at EC50 to 2 times EC50 measured after 20 mins in presence of Typ-tRNA, Leu-tRNA and [35S]-Met-tRNA by co-sedimentation assay
Cricket paralysis virus [6] = test: Induction of read through activity at cricket paralysis virus-internal ribosome entry site premature termination codon UGA assessed as ratio of plateau octapeptide to FKVRQ-tRNAGln measured after 20 mins in presence of Typ-tRNA, Leu-tRNA and [35S]-Met-tRNA by co-sedimentation assay
[7] = Induction of [35S]Met-tRNA (unknown origin) precipitable particle formation at 30 uM measured after 20 mins
[8] = Induction of 80S ribosome-internal ribosome entry site (unknown origin) precipitable particle formation at 30 uM measured after 20 mins
[9] = Induction of read through activity at cricket paralysis virus-internal ribosome entry site codon UGG assessed as eEF2-induced 80S-Trp-IRES-PRE6 formation from 80S-Trp-IRES-POST5 by FRET assay
Cricket paralysis virus [10] = test: (§1) Induction of read through activity at cricket paralysis virus-internal ribosome entry site codon UGG assessed as rate constant for octapeptide formation from FKVRQ-tRNAGln at 5 uM preincubated for 30 secs in presence of Typ-tRNA followed by Leu-tRNA and [35S]-Met-tRNA addition by co-sedimentation assay
In short: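 POST5 complex (0.02 μM) mixed with Trp-tRNATrp, Leu-tRNALeu and [35S]-Met-tRNAMet (0.08 μM each), eEF1A (0.08 μM), eEF2 (1.0 μM), eRF1 (0.010 μM) and eRF3 (0.020 μM), with or without NonSup. Incubation at 37 °C in Tris-HCl pH 7.5 buffer for 30 s to 20 min. Quench with 0.5 M MES pH 6.0 at 0 °C, ultracentrifuge through 1.1 M sucrose, and count ribosome-cosedimenting [35S] octapeptidyl-tRNA.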

Cricket paralysis virus [11] = test: Induction of read through activity at cricket paralysis virus-internal ribosome entry site premature termination codon UGA assessed as eEF2-induced 80S-Stop-IRES-PRE6 formation from 80S-Stop-IRES-POST5 at 1 to 10 uM by FRET assay
Cricket paralysis virus [12] = test: as §1, with “site premature termination” for “site”, “codon UGA” for “codon UGG”, “at 500” for “at 5”
In short: (§2)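 Time course with the same components: POST5 complex 0.02 μM, aminoacyl-tRNAs 0.08 μM each, eEF1A, eEF2, eRF1 0.010 μM, eRF3 0.020 μM, Buffer 4, 37 °C. Aliquots taken from 30 s to 20 min and MES-quenched. Octapeptide measured by ribosome cosedimentation or by base release and thin layer electrophoresis. Rate constants derived from the time courses.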

Cricket paralysis virus [13] = test: as §1, with “at 500” for “at 5”; in short: as §2

| EC50 [4] [µM] | Activity [5] | Ratio (Cricket paralysis virus [6]) | Compound | also measured |
| --- | --- | --- | --- | --- |
| 0.4 to 4 | Not Active | 0.1 to 0.3 | CN[C@@H]1[C@@H](O)[C@@H](O[C@@H]2[C@@H](O)[C@H](O[C@H]3O[C@H](CO)[C@@H](O)[C@H](O)[C@H]3N)[C@@H](N)C[C@H]2N)OC[C@]1(C)O |  |
|  | Not Active | 0.1 to 0.3 | CN(CC(=O)O)NC(=O)C[C@H](N)C[C@@H](O)CN [NEGAMYCIN] |  |
| 0.4 to 4 | Not Active | 0.1 to 0.3 | C[C@H](N)[C@H]1O[C@@H](O[C@@H]2[C@@H](O)[C@H](N)C[C@H](N)[C@H]2O[C@H]2O[C@H]([C@@H](C)O)[C@@H](O)[C@H](O)[C@H]2N)[C@H](O)[C@@H]1O |  |
|  | Not Active | 0.1 to 0.3 | COc1cccc2c1C(=O)c1c(O)c3c(c(O)c1C2=O)C[C@@](O)(C(=O)CO)C[C@@H]3O[C@H]1C[C@H](N)[C@H](O)[C@H](C)O1 [DOXORUBICIN] | Activity [7]: Active; Activity [8]: Active |
| 0.4 to 4 | Not Active | 0.1 to 0.3 | NCCC[C@H](N)CC(=O)NCCC[C@H](N)CC(=O)NCCC[C@H](N)CC(=O)NCCC[C@H](N)CC(=O)N[C@@H]1[C@H](O)[C@@H](OC(N)=O)[C@@H](CO)O[C@H]1NC1=N[C@@H]2C(=O)NC[C@@H](O)[C@H]2N1 |  |
| 170 to 350 | Not Active | 0.1 to 0.16 | N=C1NC(=O)/C(=C/c2ccc(-c3ccccc3[N+](=O)[O-])o2)S1 |  |
| 0.4 to 4 | Not Active | 0.1 to 0.3 | CN[C@@H]1[C@@H](O)[C@@H](O[C@@H]2[C@@H](O)[C@H](O[C@H]3O[C@H](CN)[C@@H](O)[C@H](O)[C@H]3O)[C@@H](N)C[C@H]2N)OC[C@]1(C)O [BETAMICIN] |  |

Continued, compound first:

| Compound | EC50 [4] [µM] | Activity [5] | Ratio (Cricket paralysis virus [6]) | also measured |
| --- | --- | --- | --- | --- |
| C/C=C(\C)C(=O)O[C@H]1[C@H](OC(C)=O)[C@]2(CO)[C@H](O)C[C@@H]3C(=CC[C@H]4[C@H]3CC[C@@H]3[C@@H]4CC[C@H](O[C@@H]4O[C@H](C(=O)O)[C@@H](O[C@@H]5O[C@H](CO)[C@@H](O)[C@H](O)[C@H]5O)[C@H](O)[C@H]4O[C@@H]4O[C@H](CO)[C@@H](O)[C@H](O)[C@H]4O)[C@]3(C)CO)[C@@H]2CC1(C)C |  |  |  | inhibition (Cricket paralysis virus [1]): Active; inhibition (INH) [2]: Active; Activity [3]: Not Active |
| NCCC[C@H](N)CC(=O)NCCC[C@H](N)CC(=O)N[C@@H]1[C@H](O)[C@@H](OC(N)=O)[C@@H](CO)O[C@H]1NC1=N[C@@H]2C(=O)NC[C@@H](O)[C@H]2N1 [STREPTOTHRICIN E] | 0.4 to 4 | Not Active | 0.1 to 0.3 |  |
| NCCC[C@H](N)CC(=O)NCCC[C@H](N)CC(=O)NCCC[C@H](N)CC(=O)NCCC[C@H](N)CC(=O)NCCC[C@H](N)CC(=O)NCCC[C@H](N)CC(=O)N[C@@H]1[C@H](O)[C@@H](OC(N)=O)[C@@H](CO)O[C@H]1NC1=N[C@@H]2C(=O)NC[C@@H](O)[C@H]2N1 | 0.4 to 4 | Not Active | 0.1 to 0.3 |  |
| CC[C@H]1OC(=O)[C@H](C)[C@@H](O[C@H]2C[C@@](C)(OC)[C@@H](O)[C@H](C)O2)[C@H](C)[C@@H](O[C@@H]2O[C@H](C)C[C@H](N(C)C)[C@H]2O)[C@](C)(O)C[C@@H](C)CN(C)[C@H](C)[C@@H](O)[C@]1(C)O [AZITHROMYCIN] |  |  |  | Activity [3]: Not Active |
| COc1cccc(-n2c(SCC(=O)Nc3ccc(F)cc3)nnc2-c2ccccn2)c1 | 170 to 350 | Not Active | 0.1 to 0.16 |  |
| CN[C@@H]1[C@@H](O)[C@@H](O[C@@H]2[C@@H](O)[C@H](O[C@H]3O[C@H]([C@H](C)O)[C@@H](O)[C@H](O)[C@H]3N)[C@@H](N)C[C@H]2N)OC[C@]1(C)O | 0.98 | Not Active | 0.1 to 0.3 | Activity [9]: Not Active; K (Cricket paralysis virus [10]): 1 to 1.6 min⁻¹; Activity (Cricket paralysis virus [11]): Active |
| CCOCCCNC(=O)N1CCN(Cc2ccc3c(c2)OCO3)CC1 |  |  |  | Activity [3]: Not Active |
| C[C@@H](O)[C@H]1O[C@H](O[C@H]2[C@H](O[C@@H]3O[C@H](CN)[C@@H](O)[C@H]3O)[C@@H](O)[C@H](NC(=O)[C@@H](O)CCN)C[C@@H]2N)[C@H](N)[C@@H](O)[C@@H]1O | 0.4 to 4 | Not Active | 0.1 to 0.3 |  |
| NCCC[C@H](N)CC(=O)N[C@@H]1[C@H](O)[C@@H](OC(N)=O)[C@@H](CO)O[C@H]1NC1=N[C@@H]2C(=O)NC[C@@H](O)[C@H]2N1 | 0.4 to 4 | Not Active | 0.1 to 0.3 |  |
| O=C(O)c1cccc(-c2noc(-c3ccccc3F)n2)c1 [ATALUREN] | 170 to 350 | Not Active | 0.1 to 0.16 | K (Cricket paralysis virus [12]): 0.14 min⁻¹; K (Cricket paralysis virus [13]): 1 to 1.6 min⁻¹ |
| CC[C@H]1OC(=O)C[C@@H](O)[C@H](C)[C@@H](O[C@@H]2O[C@H](C)[C@@H](O[C@H]3C[C@@](C)(O)[C@@H](O)[C@H](C)O3)[C@H](N(C)C)[C@H]2O)[C@@H](CC=O)C[C@@H](C)C(=O)/C=C/C(C)=C/[C@@H]1CO[C@@H]1O[C@H](C)[C@@H](O)[C@@H](OC)[C@H]1OC [TYLOSIN] |  |  |  | Activity [3]: Not Active |
| NCCC[C@H](N)CC(=O)NCCC[C@H](N)CC(=O)NCCC[C@H](N)CC(=O)NCCC[C@H](N)CC(=O)NCCC[C@H](N)CC(=O)NCCC[C@H](N)CC(=O)NCCC[C@H](N)CC(=O)N[C@@H]1[C@H](O)[C@@H](OC(N)=O)[C@@H](CO)O[C@H]1NC1=N[C@@H]2C(=O)NC[C@@H](O)[C@H]2N1 | 0.4 to 4 | Not Active | 0.1 to 0.3 |  |
| NCCC[C@H](N)CC(=O)NCCC[C@H](N)CC(=O)NCCC[C@H](N)CC(=O)NCCC[C@H](N)CC(=O)NCCC[C@H](N)CC(=O)N[C@@H]1[C@H](O)[C@@H](OC(N)=O)[C@@H](CO)O[C@H]1NC1=N[C@@H]2C(=O)NC[C@@H](O)[C@H]2N1 | 0.4 to 4 | Not Active | 0.1 to 0.3 |  |
| NCCC[C@H](N)CC(=O)NCCC[C@H](N)CC(=O)NCCC[C@H](N)CC(=O)N[C@@H]1[C@H](O)[C@@H](OC(N)=O)[C@@H](CO)O[C@H]1NC1=N[C@@H]2C(=O)NC[C@@H](O)[C@H]2N1 | 0.4 to 4 | Not Active | 0.1 to 0.3 |  |
